Many of the other results were omitted from the sample, so hits are more common in it than they were.
T cruzi HTS: inhibitors of intracellular Trypanosoma cruzi, primary screen, cell-based, plate reader, single point, set 2; intracellular Trypanosoma cruzi in host cells; activity score (inhibition), % at 5.01 µM; 22,000 compounds, 4.9% hits; AID 651903, 2012; in the data active = activity score above about 55%;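 note: parasites and compound incubated about four days before reading; 0% = median of neutral control wells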
INS-1E rescue: protection of INS-1E cells from cytokine death, primary screen, ATP luminescence, single point; protection from cytokine-induced ATP loss, % at 10 µM; INS-1E cytokine-induced death, 48 h; normalised: neutral wells 0, positive control 100; 20,000 compounds, 0.1% hits;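 active = mean replicate protection from cytokine-induced ATP loss at least 50% and at least 75% of replicates each reaching 50%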
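Test system: INS-1E rat cells | Quantity: 8000 cells per well | Medium: Phenol-red-free RPMI with 5% fetal bovine serum | Reagent: Cytokine cocktail of IFN-γ, TNF-α and IL-1β | Doses: One compound concentration, pin transfer | Timing: 48 h co-treatment, 10 min post-lysis read | Technique: Luminescent ATP assay (CellTiter-Glo)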
A1 apoptosis 2: A1 inhibitors via caspase activation, primary screen, cell-based, luminescence, HTS, two replicates; MEF A1-2A-BIM cells, caspase-Glo luminescence, 3 h; percent of clofoctol response, DMSO zero; caspase activation, % (test concentration not listed); 24,000 tested, under 10 active; in the data active = caspase activation above about 5.9%
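System: mouse embryonic fibroblasts co-expressing A1 and BIM (A1-2A-BIM), primed for A1 dependence; amount: 2500 cells/well; doses: 50 nL pinned compound; schedule: cells settled overnight, compound exposure 3 h at 37 °C, 5% CO2; detection: Caspase-Glo 3/7 luminescence, 1 h at room temperature; read-out: Caspase-3/7 activation, seen as rise in luminescence signal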
Active calls of the source: *; . = not tested or not shown.

SMILES	T cruzi HTS	INS-1E rescue	A1 apoptosis 2
C[C@@H]1CN([C@H](C)CO)C(=O)c2cc(NS(=O)(=O)c3ccccc3)ccc2O[C@@H](C)CCCCO[C@@H]1CN(C)C(=O)c1ccccc1	.	.	1
C[C@H](CO)N1C[C@H](C)[C@@H](CN(C)Cc2ccc(C(=O)Nc3ccccc3N)cc2)Oc2ccc(NC(=O)Cn3cnnn3)cc2C1=O	69*	-11	.
C[C@H](CO)N1C[C@H](C)[C@H](CN(C)C(=O)Nc2ccccc2)Oc2c(NC(=O)c3ccncc3)cccc2C1=O	78*	8	-1
COc1ccc(NC(=O)N(C)C[C@@H]2Oc3ncc(C#CC(C)(C)O)cc3C(=O)N([C@H](C)CO)C[C@@H]2C)cc1	-5	.	-1
C[C@H]1CN([C@@H](C)CO)C(=O)Cc2cc(NC(=O)Nc3ccc4c(c3)OCO4)ccc2O[C@@H]1CN(C)Cc1ccccc1	5	3	.
COc1ccc(S(=O)(=O)N(C)C[C@H]2Oc3ccc(NS(=O)(=O)c4ccc(C)cc4)cc3C(=O)N([C@H](C)CO)C[C@@H]2C)cc1	3	1	0
C[C@H](CO)N1C[C@H](C)[C@@H](CN(C)Cc2ccncc2)Oc2c(NC(=O)c3ccncc3)cccc2C1=O	-34	-1	-1
COC(=O)CCCCCCC(=O)N/N=C/CC1=C(C)CCCC1(C)C	-3	9	-1
C[C@@H]1CN([C@@H](C)CO)C(=O)c2cc(NC(=O)Cc3ccccc3)ccc2O[C@@H](C)CCCCO[C@H]1CN(C)C(=O)Nc1ccccc1	.	.	-1
C[C@H](CO)N1C[C@H](C)[C@H](CN(C)C(=O)Nc2ccc(F)cc2)Oc2ncc(C#Cc3ccc(F)cc3)cc2C1=O	26	.	.
CC(C)NC(=O)N(C)C[C@H]1OCCCC[C@H](C)Oc2ccc(NS(=O)(=O)c3cn(C)cn3)cc2C(=O)N([C@@H](C)CO)C[C@@H]1C	.	.	0
COc1ccc(S(=O)(=O)Nc2ccc3c(c2)C(=O)N([C@@H](C)CO)C[C@@H](C)[C@@H](CN(C)Cc2ccc(C(F)(F)F)cc2)O3)cc1	35	-11	-1
C[C@@H]1CCCCO[C@@H](CN(C)Cc2ccc(C(=O)Nc3ccccc3N)cc2)[C@@H](C)CN([C@H](C)CO)C(=O)c2cc(N(C)C)ccc2O1	.	.	1
C[C@H](CO)N1C[C@H](C)[C@H](CN(C)Cc2ccc(C(=O)Nc3ccccc3N)cc2)Oc2ccc(N(C)C)cc2CC1=O	59*	65*	.
C[C@@H]1CN([C@H](C)CO)C(=O)c2cccc(NC(=O)c3nc4ccccc4s3)c2O[C@@H]1CN(C)Cc1ccc(Cl)c(Cl)c1	8	-28	.
COc1ccc(NC(=O)Nc2cccc3c2O[C@H](CN(C)Cc2ccncc2)[C@H](C)CN([C@@H](C)CO)C3=O)cc1	-18	1	0
C[C@H](CO)N1C[C@H](C)[C@H](CN(C)Cc2ccccc2)Oc2ncc(-c3ccc(F)cc3)cc2C1=O	17	.	.
C[C@H]1CN([C@@H](C)CO)C(=O)c2cccc(NC(=O)c3ccncc3)c2O[C@H]1CN(C)C(=O)Nc1ccc(F)cc1	64*	7	.
OC(CSc1ccccn1)CC(O)c1ccccc1 (centres undefined)	.	.	-1
CNC[C@@H]1Oc2c(NC(=O)Nc3ccc(OC)cc3)cccc2C(=O)N([C@H](C)CO)C[C@H]1C	-8	8	.
Cc1ccc(S(=O)(=O)N(C)C[C@@H]2Oc3c(NC(=O)CCCCCC(=O)Nc4ccccc4N)cccc3C(=O)N([C@H](C)CO)C[C@@H]2C)cc1	73*	-3	-1
C[C@@H]1CN([C@@H](C)CO)C(=O)Cc2cc(NC(=O)Nc3ccc(F)cc3)ccc2O[C@@H]1CN(C)Cc1ccc(C(=O)Nc2ccccc2N)cc1	63*	-6	.
C[C@H]1CN([C@@H](C)CO)C(=O)Cc2cc(NS(=O)(=O)c3ccccc3)ccc2O[C@H]1CN(C)Cc1ccc(Oc2ccccc2)cc1	39	-56	-1
C[C@@H]1CN([C@@H](C)CO)C(=O)c2cccc(NC(=O)Nc3ccc4c(c3)OCO4)c2O[C@@H]1CN(C)C	-53	6	1
C[C@H]1CN([C@@H](C)CO)C(=O)c2cccc(NC(=O)Nc3ccc4c(c3)OCO4)c2O[C@@H]1CN(C)CC1CC1	4	-11	0
SMILES	T cruzi HTS	INS-1E rescue	A1 apoptosis 2
C[C@@H]1CN([C@H](C)CO)C(=O)c2cccc(NC(=O)c3ccncc3)c2O[C@@H]1CN(C)C(=O)Nc1ccc(F)cc1	-30	11	-2
C[C@@H]1CN([C@@H](C)CO)C(=O)c2cccc(NC(=O)Nc3ccc(C(F)(F)F)cc3)c2O[C@H]1CN(C)Cc1ccc2c(c1)OCO2	90*	-60	.
C[C@H](CO)N1C[C@H](C)[C@H](CN(C)C(=O)Nc2ccc3c(c2)OCO3)Oc2ncc(C#Cc3ccc(C(F)(F)F)cc3)cc2C1=O	83*	.	0
C[C@@H]1CN([C@@H](C)CO)C(=O)Cc2cc(NS(=O)(=O)c3ccccc3)ccc2O[C@@H]1CN(C)Cc1ccc(-c2ccccc2)cc1	58*	-27	.
Cc1noc(C)c1S(=O)(=O)Nc1ccc2c(c1)CC(=O)N([C@@H](C)CO)C[C@@H](C)[C@H](CN(C)Cc1ccc(Cl)c(Cl)c1)O2	.	.	-1
C[C@@H]1CN([C@@H](C)CO)C(=O)c2cccc(NC(=O)c3cnccn3)c2O[C@H]1CN(C)Cc1ccc(Oc2ccccc2)cc1	33	-30	.
CN(C)CCCOc1ccc(/C=N/NC(=O)CCCCCC(=O)NO)cc1	.	.	1
C[C@@H]1CN([C@H](C)CO)C(=O)Cc2cc(NS(=O)(=O)c3ccc(F)cc3)ccc2O[C@@H]1CN(C)Cc1ccc(Oc2ccccc2)cc1	69*	-32	0
COc1ccc(S(=O)(=O)Nc2ccc3c(c2)C(=O)N([C@@H](C)CO)C[C@@H](C)[C@H](CN(C)C(=O)NC2CCCCC2)OCCCC[C@@H](C)O3)cc1	.	.	0
C[C@@H]1CCCCO[C@@H](CN(C)CC2CCCCC2)[C@H](C)CN([C@@H](C)CO)C(=O)c2cc(NC(=O)NC3CCCCC3)ccc2O1	.	.	2
C[C@@H]1CCCCO[C@H](CN(C)Cc2ccc(C(F)(F)F)cc2)[C@@H](C)CN([C@H](C)CO)C(=O)c2cc(NS(=O)(=O)c3ccc(F)cc3)ccc2O1	56*	-10	0
C[C@@H]1CN([C@@H](C)CO)C(=O)Cc2cc(NC(=O)Nc3ccc4c(c3)OCO4)ccc2O[C@@H]1CN(C)Cc1ccc(-c2ccccc2)cc1	64*	-4	1
O=C(O)CCCCCC(=O)N/N=C/c1ccc(CO)o1	-20	-1	.
